The record followed here is ChEMBL document CHEMBL3526029, “Disposition and metabolism of GSK2251052 in humans: a novel boron-containing antibiotic” (Drug Metab Dispos, 2013).

The nature of data set [1]: AUC (0 to t) in healthy human plasma at 1500 mg, iv infusion for 1 hr as single dose. It counts as ADME, organism-based. In short, it runs like this: (§1)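 Six fasted healthy men received 1500 mg [14C]GSK2251052 as a 1-h constant-rate i.v. infusion. K2EDTA plasma was sampled from predose to 72 h, with profiling samples added at 96, 144 and 336 h. Parent and M3 were measured by validated LC/MS/MS after methanol/formic acid precipitation with stable-label internal standards (range 5–10,000 ng/ml). Noncompartmental analysis used actual times, linear-up/log-down trapezoids and CL = dose/AUC(0-∞).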

Data set [2] is described as follows: AUC (0 to infinity) in healthy human plasma at 1500 mg, iv infusion for 1 hr as single dose. It counts as ADME, organism-based. Details: dose 1500 mg, route intravenous, time infinity. A digest of the protocol:
as §1

Data set [3] is described as follows: Cmax in healthy human plasma at 1500 mg, iv infusion for 1 hr as single dose. It counts as ADME, organism-based. Details: dose 1500 mg, route intravenous. A digest of the protocol:
as §1

A short description of data set [4]: Clearance in healthy human plasma at 1500 mg, iv infusion for 1 hr as single dose. It counts as ADME, organism-based. A digest of the protocol:
as §1

Data set [5] in a line: Volume of distribution at steady state in healthy human plasma at 1500 mg, iv infusion for 1 hr as single dose. Particulars: read-out: Vdss. It counts as ADME, organism-based. In short, it runs like this: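 Healthy males got 1500 mg by 1-h IV infusion. Plasma (K2EDTA) was sampled to 72 h, plus 96, 144 and 336 h. Parent was measured by a validated LC/MS/MS method after methanol/formic acid precipitation with a stable-isotope internal standard (range 5–10,000 ng/ml). Vss = CL × MRT from noncompartmental analysis.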

A short description of data set [6]: Half life in healthy human plasma at 1500 mg, iv infusion for 1 hr as single dose. It counts as ADME, organism-based. In short, it runs like this: (§2)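 Healthy men got a single 1500 mg [14C] dose by 1 h i.v. infusion. K2EDTA blood was sampled up to 336 h. Radioactivity in blood and plasma was measured by LSC, with AMS for plasma below LLQ. Parent and M3 were measured by LC/MS/MS (5–10,000 ng/ml range). Noncompartmental analysis used actual times, with t1/2 = ln2/λz and Tmax observed directly, timed from infusion start.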

Data set [7] in a line: Tmax in healthy human plasma at 1500 mg, iv infusion for 1 hr as single dose. It counts as ADME, organism-based. A digest of the protocol:
as §2

Data set [8] can be described thus: Clearance in cynomolgus monkey at 35 mg/kg, iv administered as single infusion for 1 hr. It counts as ADME, organism-based, Macaca fascicularis. Also on record: dose 35 mg/kg, route intravenous. To be noted: in vivo. A digest of the protocol:
(§3)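 Male cynomolgus monkeys given a 1-h i.v. infusion at 35 mg/kg (7 mg/ml in saline, pH 5, 5 ml/kg/h). Where 4-MP was used, it was given by oral gavage 1 h before infusion (8.75 mg/ml in water, 4 ml/kg). K2EDTA plasma was sampled from 0.5 to 120 h after infusion start. Parent and M3 were measured by LC/MS/MS after protein precipitation (range 100–200,000 ng/ml). Noncompartmental analysis used nominal times.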

The nature of data set [9]: Volume of distribution at steady state in cynomolgus monkey at 35 mg/kg, iv administered as single infusion for 1 hr. It counts as ADME, organism-based, Macaca fascicularis. Details: dose 35 mg/kg, route intravenous. Particulars: in vivo, read-out: Vdss. A digest of the protocol: (§4)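 Cynomolgus monkeys got a 1-h IV infusion at 35 mg/kg (7 mg/ml in saline, pH 5), either alone or 1 h after oral gavage of 4-methylpyrazole (8.75 mg/ml in water, 4 ml/kg). Plasma (K2EDTA) was sampled to 120 h and assayed by protein precipitation and LC/MS/MS (range 100–200,000 ng/ml). Vss (CL × MRT) was derived by noncompartmental analysis on nominal times; values are for males.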

A short description of data set [10]: Mean residence time in cynomolgus monkey at 35 mg/kg, iv administered as single infusion for 1 hr. It counts as ADME, organism-based, Macaca fascicularis. Also on record: dose 35 mg/kg, route intravenous. To be noted: in vivo. In short, it runs like this: (§5)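 Male cynomolgus monkeys received 35 mg/kg as a 1 h i.v. infusion (7 mg/ml in saline, pH 5; 5 ml/kg/h), either alone or 1 h after oral gavage of 4-MP (8.75 mg/ml in water, 4 ml/kg). Plasma was sampled from 0.5 to 120 h, and parent and M3 were measured by LC/MS/MS. Noncompartmental analysis used nominal times, with t1/2 = ln2/λz.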

The nature of data set [11]: Half life in cynomolgus monkey at 35 mg/kg, iv administered as single infusion for 1 hr. It counts as ADME, organism-based, Macaca fascicularis. Details: dose 35 mg/kg, route intravenous. Particulars: in vivo. In short, it runs like this:
as §5

The nature of data set [12]: Tmax in cynomolgus monkey at 35 mg/kg, iv administered as single infusion for 1 hr. It counts as ADME, organism-based, Macaca fascicularis. Details: dose 35 mg/kg, route intravenous. To be noted: in vivo. In short, it runs like this: as §5
The nature of data set [13]: AUC (0 to infinity) in cynomolgus monkey at 35 mg/kg, iv administered as single infusion for 1 hr followed single oral dose of 35 mg/kg 4-MP. It counts as ADME, organism-based, Macaca fascicularis. To be noted: plasma. In short, it runs like this:
as §3

A short description of data set [14]: Cmax in cynomolgus monkey at 35 mg/kg, iv administered as single infusion for 1 hr followed single oral dose of 35 mg/kg 4-MP. It counts as ADME, organism-based, Macaca fascicularis. To be noted: in vivo. A digest of the protocol: as §3
A short description of data set [15]: Clearance in cynomolgus monkey at 35 mg/kg, iv administered as single infusion for 1 hr followed single oral dose of 35 mg/kg 4-MP. Particulars: in vivo. It counts as ADME, organism-based, Macaca fascicularis. A digest of the protocol: as §3
Data set [16] can be described thus: Volume of distribution at steady state in cynomolgus monkey at 35 mg/kg, iv administered as single infusion for 1 hr followed single oral dose of 35 mg/kg 4-MP. It counts as ADME, organism-based, Macaca fascicularis. To be noted: in vivo, read-out: Vdss. A digest of the protocol:
as §4

Data set [17] is described as follows: Mean residence time in cynomolgus monkey at 35 mg/kg, iv administered as single infusion for 1 hr followed single oral dose of 35 mg/kg 4-MP. Particulars: in vivo. It counts as ADME, organism-based, Macaca fascicularis. In short, it runs like this:
as §5

Data set [18] in a line: Half life in cynomolgus monkey at 35 mg/kg, iv administered as single infusion for 1 hr followed single oral dose of 35 mg/kg 4-MP. To be noted: in vivo. It counts as ADME, organism-based, Macaca fascicularis. In short, it runs like this: as §5
Data set [19] in a line: Tmax in cynomolgus monkey at 35 mg/kg, iv administered as single infusion for 1 hr followed single oral dose of 35 mg/kg 4-MP. To be noted: in vivo. It counts as ADME, organism-based, Macaca fascicularis. A digest of the protocol: as §5
Data set [20] in a line: Drug metabolism in human liver cytosol assessed as ADH-mediated (S)-3-(3-(aminomethyl)-1-hydroxy-1,3-dihydrobenzo[c][1,2]oxaborol-7-yloxy)propanoicacid formation at 50 to 500 uM by spectrophotometry in presence of NAD+. It counts as ADME. To be noted: TDE = time-dependent effect.
The nature of data set [21]: Drug metabolism assessed as purified ADH (unknown origin)-mediated (S)-3-(3-(aminomethyl)-1-hydroxy-1,3-dihydrobenzo[c][1,2]oxaborol-7-yloxy)propanoicacid formation at 50 to 500 uM by spectrophotometry in presence of NAD+. It counts as ADME. Particulars: human, TDE = time-dependent effect.
Data set [22] deals with Liver cytosol. Nature of the data set: Drug metabolism in human liver cytosol assessed as (S)-3-(3-(aminomethyl)-1-hydroxy-1,3-dihydrobenzo[c][1,2]oxaborol-7-yloxy)propanoicacid formation at 50 to 500 uM after 3 hrs by spectrophotometry in presence of NAD+ and ADH inhibitor 4-MP. It counts as ADME.
A short description of data set [23]: AUC (0 to infinity) in cynomolgus monkey at 35 mg/kg, iv administered as single infusion for 1 hr. Particulars: plasma. It counts as ADME, organism-based, Macaca fascicularis. Details: time infinity, dose 35 mg/kg, route intravenous. In short, it runs like this:
as §3

A short description of data set [24]: Cmax in cynomolgus monkey at 35 mg/kg, iv administered as single infusion for 1 hr. It counts as ADME, organism-based, Macaca fascicularis. Particulars: in vivo. Also on record: dose 35 mg/kg, route intravenous. A digest of the protocol:
as §3

Data set [25] can be described thus: Drug recovery in healthy human urine treated with [14C]GSK2251052 at 1500 mg, iv infusion for 1 hr as single dose after 120 to 336 hrs by HPLC method. It counts as ADME, organism-based. To be noted: in vivo, BLD = below limit of detection. In short, it runs like this:
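Urine pooled by weight per subject over 0–120 h; 120–336 h pools from all subjects combined into one composite. Centrifuged at ~21,000g, then supernatant profiled by HPLC (Atlantis T3, ammonium acetate pH 4.5/methanol, 30°C) with radiochemical detection plus MS identification. Results are % of dose, corrected for centrifugation recovery measured by triplicate LSC.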

Data set [26] in a line: Drug recovery in healthy human feces treated with [14C]GSK2251052 at 1500 mg, iv infusion for 1 hr as single dose after 120 hrs by HPLC method. It counts as ADME, organism-based. Particulars: in vivo. In short, it runs like this:
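Feces pooled over 0–120 h per subject by sample weight. About 1 g homogenate extracted twice with 4 volumes of acetonitrile:methanol:water:formic acid (50:25:25:1) under 20 min sonication. Extracts dried and reconstituted in water:methanol 90:10. Profiled by HPLC (Atlantis T3, ammonium acetate pH 4.5/methanol, 30°C) with fraction radiocounting and Orbitrap MS. Results given as % of dose, corrected for extraction recovery.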

Data set [27] can be described thus: Drug recovery in healthy human feces treated with [14C]GSK2251052 at 1500 mg, iv infusion for 1 hr as single dose after 0 to 120 hrs by HPLC method. Particulars: in vivo.

What is called AUC(0-t) is exposure summed from dosing to a finite time, without extrapolation to infinity. The term AUC(0-inf) denotes total exposure, with the tail of the curve extrapolated. For orientation: Cmax means the peak of the concentration-time curve. Usually half-life stands for how long it takes for the measured level to halve. A word on the Tmax: it is the time from dosing to the highest level. What is called MRT is the average time that molecules of a dose stay in the body. In the case of `Cl.NC[C@H]1OB(O)c2c(OCCCO)cccc21`, the AUC(0-t) at 1 h in data set [1] amounted to 72300 ng·h/mL. Moreover, the results for the total exposure AUC(0-inf) in data set [2], in data set [13] and in data set [23] were 72500 ng·h/mL, 161000 ng·h/mL and 60700 ng·h/mL, respectively. In addition, the highest concentration (Cmax) in data set [3] came to 24600 ng/mL; in [14], 68600 ng/mL; in data set [24] it was 46000 ng/mL. Besides, the clearance in data set [4] was 345 mL/min; in [8], 10 mL/min/kg; in data set [15], 3.67 mL/min/kg. Further, the Vd came out at 197 L in [5], 3.04 L/kg in data set [9] and 2.53 L/kg in data set [16]. The half-life in data set [6] is 11.6 h; in [11], 5.4 h; in [18], 9.2 h. Moreover, the figures for the Tmax in data set [7], in data set [12] and in [19] were 0.917 h, 0.92 h and 0.92 h, respectively. In addition, the MRT in [10] amounted to 4.9 h; in [17] it was 11 h. Further, the Drug metabolism entry in [20] was “tde”; in data set [21], “tde”; in data set [22], “metabolite_not_detected”.
`NCC(O)c1cccc(OCCC(=O)O)c1O` (stereo not drawn): the Drug recovery entry in data set [25] is on record as “BLD”; in data set [26], 1.4%; in data set [27] it was 1.4%.
As to `NCC(O)c1cccc(OCCCO)c1O` (stereo not drawn), the Drug recovery entry in data set [25] was “BLD”.
